Test results taken from ChEMBL document CHEMBL1140106, “Blocking estrogen signaling after the hormone: pyrimidine-core inhibitors of estrogen receptor-coactivator binding” (J Med Chem, 2008).

Key:
Estrogen receptor beta [1] = molecular target: T1, Estrogen receptor beta (Homo sapiens, UniProt Q92731); experiment: Binding affinity to ERbeta assessed as inhibition of fluorescein-labeled nuclear receptor domain of steroid receptor coactivator 3 by TR-FRET assay
Estrogen receptor beta [2] = molecular target: T1, Estrogen receptor beta; experiment: Antagonist activity at ERbeta in human HEC1 cells assessed as inhibition of estrogen-induced transcriptional activity after 24 hrs by reporter gene assay; assay type: functional, cell-based, HEC-1
Estrogen receptor [3] = molecular target: T2, Estrogen receptor (Homo sapiens, UniProt P03372); experiment: Binding affinity to ERalpha assessed as inhibition of fluorescein-labeled nuclear receptor domain of steroid receptor coactivator 3 by TR-FRET assay
T2 sequence (P03372 whole entry): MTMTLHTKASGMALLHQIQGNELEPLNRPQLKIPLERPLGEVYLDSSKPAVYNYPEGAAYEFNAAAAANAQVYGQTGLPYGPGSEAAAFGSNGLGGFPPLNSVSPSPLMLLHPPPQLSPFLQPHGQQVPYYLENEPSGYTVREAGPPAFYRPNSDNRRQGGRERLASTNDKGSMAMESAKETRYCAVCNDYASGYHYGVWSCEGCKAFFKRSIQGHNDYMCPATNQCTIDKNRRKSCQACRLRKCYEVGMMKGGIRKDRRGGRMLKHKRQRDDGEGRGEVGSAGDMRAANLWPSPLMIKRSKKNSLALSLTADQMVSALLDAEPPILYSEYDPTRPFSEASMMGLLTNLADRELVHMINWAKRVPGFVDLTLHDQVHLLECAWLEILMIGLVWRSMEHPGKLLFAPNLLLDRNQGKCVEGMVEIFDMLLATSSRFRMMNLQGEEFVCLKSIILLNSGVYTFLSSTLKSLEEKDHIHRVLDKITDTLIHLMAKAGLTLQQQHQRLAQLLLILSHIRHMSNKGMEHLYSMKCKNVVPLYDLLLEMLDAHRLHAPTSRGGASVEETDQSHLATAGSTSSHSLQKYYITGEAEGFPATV
Method in brief: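 Fluorescein-SRC-3-NRD (50 nM) was then added for 1 h at room temperature in the dark. Buffer: 20 mM Tris pH 7.5, 0.01% NP40, 50 mM NaCl. SRC-1 Box II peptide served as positive control.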

Estrogen receptor [4] = molecular target: T2, Estrogen receptor; experiment: Antagonist activity at ERalpha in human HEC1 cells assessed as inhibition of estrogen-induced transcriptional activity after 24 hrs by reporter gene assay; assay type: functional, cell-based, HEC-1
Method in brief: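 HEC-1 cells, which lack endogenous ER, were lipofectin-transfected with full-length ERα vector, 2ERE-luciferase reporter and pCMV β-gal as internal control. After 6 h the medium was changed to 5% charcoal-dextran-treated calf serum with ligands.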

[5] = Cytotoxicity against human HEC1 cells assessed as decrease in viable cell count at 20 uM; assay type: cell-based; settings: hec-1, 20 µM

T1 sequence (Q92731 whole entry, the tested form may be a part): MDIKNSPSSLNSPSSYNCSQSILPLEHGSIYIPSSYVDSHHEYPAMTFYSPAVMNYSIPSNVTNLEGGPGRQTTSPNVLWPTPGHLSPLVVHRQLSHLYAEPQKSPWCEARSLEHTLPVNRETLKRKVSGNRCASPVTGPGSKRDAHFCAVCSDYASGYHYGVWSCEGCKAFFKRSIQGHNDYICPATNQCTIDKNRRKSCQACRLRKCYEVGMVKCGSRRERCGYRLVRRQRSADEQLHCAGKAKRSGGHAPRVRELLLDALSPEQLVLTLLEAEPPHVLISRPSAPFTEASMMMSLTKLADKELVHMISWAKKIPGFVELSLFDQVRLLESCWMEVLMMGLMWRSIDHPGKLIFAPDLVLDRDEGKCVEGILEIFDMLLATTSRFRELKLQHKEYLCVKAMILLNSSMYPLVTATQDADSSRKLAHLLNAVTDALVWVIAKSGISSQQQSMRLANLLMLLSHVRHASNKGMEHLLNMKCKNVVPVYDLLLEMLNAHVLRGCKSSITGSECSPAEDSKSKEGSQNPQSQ

SMILES | Ki (Estrogen receptor beta [1]) | IC50 (Estrogen receptor beta [2]) | Ki (Estrogen receptor [3]) | IC50 (Estrogen receptor [4]) | Activity [5]
CC(C)CCc1cc(NCC(C)C)nc(NCC(C)C)n1 | > 1000 µM | > 1000 µM |  |  | 
CC(C)(C)OC(=O)N(Cc1cccc2ccccc12)c1cc(CCc2ccccc2)nc(NCc2cccc3ccccc23)n1 | > 1000 µM |  | > 1000 µM | > 1000 µM | 
CC(C)CCc1cc(NCC(C)C)nc(N(C)CC(C)C)n1 | > 1000 µM |  | 7.2 µM | 9.7 µM | 
CC(C)CN(C(=O)OC(C)(C)C)c1cc(CCc2cccc3ccccc23)nc(NCc2cccc3ccccc23)n1 | > 1000 µM |  | > 1000 µM |  | 
CC(C)CCc1cc(NCC(C)C)nc(OCC(C)C)n1 | > 1000 µM |  | > 1000 µM | 6.9 µM | Active
CC(C)CCc1cc(N(CC(C)C)C(=O)OC(C)(C)C)nc(NCc2cccc3ccccc23)n1 | > 1000 µM |  | > 1000 µM |  | 
CC(C)CCc1nc(NCc2cccc3ccccc23)cc(NCC(C)C)n1 | > 1000 µM |  | > 1000 µM | > 1000 µM | 
CC(C)CCc1cc(CCC(C)C)nc(NCc2ccccc2)n1 | > 1000 µM |  | > 1000 µM | > 1000 µM | 
CC(C)CCc1cc(SCc2ccccc2)nc(SCc2ccccc2)n1 | > 1000 µM |  | > 1000 µM |  | 
CC(C)CCc1cc(N(CC(C)C)C(=O)OC(C)(C)C)nc(NCc2ccccc2)n1 | > 1000 µM |  | > 1000 µM |  | 
CC(C)CCc1cc(N(Cc2cccc3ccccc23)C(=O)OC(C)(C)C)nc(NCc2ccccc2)n1 | > 1000 µM |  | > 1000 µM |  | 
CC(C)CNc1nc(CCc2cccc3ccccc23)cc(N(CC(C)C)C(=O)OC(C)(C)C)n1 | > 1000 µM |  | > 1000 µM | > 1000 µM | 
c1ccc(CNc2cc(CCc3cccc4ccccc34)nc(NCc3ccccc3)n2)cc1 | > 1000 µM |  | > 1000 µM |  | 
CC(C)CCc1cc(S(=O)(=O)Cc2ccccc2)nc(S(=O)(=O)Cc2ccccc2)n1 | > 1000 µM |  | > 1000 µM |  | 
CC(C)CN(C(=O)OC(C)(C)C)c1cc(CCc2cccc3ccccc23)nc(NCc2ccccc2)n1 | > 1000 µM |  | > 1000 µM |  | 
C(=C\c1cc(NCc2ccccc2)nc(NCc2cccc3ccccc23)n1)/c1ccccc1 | > 1000 µM |  | > 1000 µM |  | 

SMILES | Ki (Estrogen receptor beta [1]) | IC50 (Estrogen receptor beta [2]) | Ki (Estrogen receptor [3]) | IC50 (Estrogen receptor [4]) | Activity [5]
C(=C\c1cc(NCc2cccc3ccccc23)nc(NCc2cccc3ccccc23)n1)/c1ccccc1 | > 1000 µM |  | > 1000 µM |  | 
CC(C)CNc1nc(CCc2ccccc2)cc(N(Cc2ccccc2)C(=O)OC(C)(C)C)n1 | > 1000 µM |  | > 1000 µM |  | 
CC(C)CNc1cc(/C=C/c2ccccc2)nc(NCc2ccccc2)n1 | > 1000 µM |  | > 1000 µM | 12 µM | Active
CC(C)CNc1nc(/C=C/c2ccccc2)cc(NCc2ccccc2)n1 | > 1000 µM |  | 16 µM | 9.8 µM | 
CC(C)CCc1cc(OCC(C)C)nc(OCC(C)C)n1 | > 1000 µM |  | > 1000 µM |  | 
O=S(=O)(Cc1ccccc1)c1cc(CCc2ccccc2)nc(S(=O)(=O)Cc2ccccc2)n1 | > 1000 µM |  | > 1000 µM |  | 
CC(C)CNc1nc(/C=C/c2ccccc2)cc(N(Cc2ccccc2)C(=O)OC(C)(C)C)n1 | 132 µM |  | > 1000 µM |  | 
CC(C)CSc1cc(CCc2ccccc2)nc(SCC(C)C)n1 | > 1000 µM |  | > 1000 µM |  | 
CC(C)COc1cc(OCC(C)C)nc(OCC(C)C)n1 | > 1000 µM |  | > 1000 µM | > 1000 µM | 
c1ccc(CCc2cc(SCc3ccccc3)nc(SCc3ccccc3)n2)cc1 | > 1000 µM |  | > 1000 µM |  | 
CC(C)CS(=O)(=O)c1cc(CCc2ccccc2)nc(S(=O)(=O)CC(C)C)n1 | > 1000 µM |  | > 1000 µM |  | 
CC(C)CCc1cc(NCc2ccccc2)nc(NCc2ccccc2)n1 | > 1000 µM |  | 4.1 µM | 8.3 µM | 
CC(C)CCc1cc(SCC(C)C)nc(SCC(C)C)n1 | > 1000 µM |  | > 1000 µM |  | 
c1ccc(CCc2cc(NCc3cccc4ccccc34)nc(NCc3cccc4ccccc34)n2)cc1 | > 1000 µM |  | > 1000 µM | > 1000 µM | 
CC(C)CCc1cc(NCc2cccc3ccccc23)nc(NCc2cccc3ccccc23)n1 | > 1000 µM |  | > 1000 µM | > 1000 µM | 
CC(C)CCc1cc(OCc2ccccc2)nc(OCc2ccccc2)n1 | > 1000 µM |  | > 1000 µM | > 1000 µM | 
